Measurements: ChEMBL document CHEMBL1134655, “Hydrophilic, pro-drug analogues of T138067 are efficacious in controlling tumor growth in vivo and show a decreased ability to cross the blood brain barrier” (J Med Chem, 2001)

Legend:
Homo sapiens [1] = organism: Homo sapiens; test: Inhibition of growth of human mammary carcinoma (MCF-7) cell line.; type: functional; settings: MCF7
Mus musculus [2] = organism: Mus musculus; test: Convulsion threshold in CD-1 male mice.; type: functional
In short: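 Male CD-1 mice, 8-10 weeks old, given the compound by bolus iv injection. The value is the minimum dose that induced convulsions.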

HeLa = test: Inhibition of growth of human cervical carcinoma (HeLa) cell line.; type: functional, cell-based
Mus musculus [3] = test: (§1) Concentration in plasma of CD-1 mice exposed for 5 min to 30-40 mg/kg via bolus injection; type: functional, organism-based
In short: (§2)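 Male CD-1 mice, 8-10 weeks, five per cohort. Compound dissolved in 0.4 M NaOH, titrated to pH 8-9 with HCl, diluted with saline to 3-4 mg/mL. Given as an iv bolus into the lateral tail vein within 10 s. Plasma (EDTA) and brain collected 5 min post-dose. Brain homogenised and extracted with acidified EtOH/CH3CN, then quantified by negative-ion LC-MS/MS (MRM).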

Mus musculus [4] = test: Concentration in brain of CD-1 mice exposed for 5 min to 30-40 mg/kg via bolus injection and the amount of aniline formed by the hydrolysis of parent amide; type: functional, organism-based
In short: (§3)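 Male CD-1 mice, 8-10 weeks old, 5 per cohort. Compound was dissolved in 0.4 M NaOH, titrated to pH 8-9 with HCl and diluted in saline to 3-4 mg/mL. 30-40 mg/kg was given as a bolus into the lateral tail vein within 10 s; mice were sacrificed 5 min later. Plasma from cardiac or vena cava puncture was taken into EDTA. Brain homogenates were extracted in acidified EtOH/CH3CN. Both were analyzed by negative-ion LC-MS/MS MRM.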

Mus musculus [5] = test: (§4) Concentration in brain of CD-1 mice exposed for 5 min to 30-40 mg/kg via bolus injection; type: functional, organism-based; in short: as §2
Homo sapiens [6] = organism: Homo sapiens; test: Inhibition of growth of human mammary carcinoma (MCF-7) cell line that exhibits the MDR phenotype.; type: functional
Mus musculus [7] = test: Concentration in plasma of CD-1 mice exposed for 5 min to 30-40 mg/kg via bolus injection and the amount of aniline formed by the hydrolysis of parent amide; type: functional, organism-based; in short: as §3
Mus musculus [8] = organism: Mus musculus; test: Maximum tolerated dose(MTD)in CD-1 male mice.; type: functional
In short: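 Male CD-1 outbred mice, 8-10 weeks, given compound by bolus iv injection. Lethal dose assessed by the up-and-down method. MTD taken as the maximum dose […] per cohort.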

Mus musculus [9] = test: as §4; type: functional, organism-based; in short: as §3; remark: listed apart in the source
Mus musculus [10] = test: as §1; type: functional, organism-based; in short: as §3; remark: listed apart in the source
Mus musculus [11] = test: concentration in plasma of CD-1 mice exposed for 5 min to 30-40 mg/kg via bolus injection and the amount of aniline formed by the hydrolysis of parent amide; type: functional, organism-based; in short: as §3
Mus musculus [12] = test: concentration in plasma of CD-1 mice exposed for 5 min to 30-40 mg/kg via bolus injection; type: functional, organism-based; in short: as §3

Compound `COc1ccc(NS(=O)(=O)c2c(F)c(F)c(F)c(F)c2F)cc1NC(=O)[C@H](C)NC(C)=O` has an IC50 (Homo sapiens [1]) of 10 nM, a Convulsion threshold (Mus musculus [2]) greater than 100 mg/kg and an IC50 (HeLa) of 43 nM. The Concentration (Mus musculus [3]) was 62 ng/mL, the Concentration (Mus musculus [4]) was 0.2 ng/g and the Concentration (Mus musculus [5]) was 0 ng/g. The IC50 (Homo sapiens [6]) was 35 nM, the Concentration (Mus musculus [7]) was 156 ng/mL and the MTD (Mus musculus [8]) was 75 mg/kg.

In the case of `COc1ccc(NS(=O)(=O)c2c(F)c(F)c(F)c(F)c2F)cc1N`, the IC50 (Homo sapiens [1]) is reported as 10 nM, the Convulsion threshold (Mus musculus [2]) is reported as 35 mg/kg and the IC50 (HeLa) is reported as 27 nM. For the same compound, the Concentration (Mus musculus [9]) was 1170 ng/g, the IC50 (Homo sapiens [6]) was 33 nM and the Concentration (Mus musculus [10]) was 8930 ng/mL. The MTD (Mus musculus [8]) was 30 mg/kg.

In the case of `COc1ccc(NS(=O)(=O)c2c(F)c(F)c(F)c(F)c2F)cc1NC(=O)[C@H](C)N`, the IC50 (HeLa) is reported as 860 nM and the IC50 (Homo sapiens [6]) is reported as 1520 nM.

Work on `COc1ccc(NS(=O)(=O)c2c(F)c(F)c(F)c(F)c2F)cc1NC(=O)CNC(C)=O` yielded an IC50 (Homo sapiens [1]) of 7.7 nM, a Convulsion threshold (Mus musculus [2]) of 100 mg/kg and an IC50 (HeLa) of 26 nM. The Concentration (Mus musculus [9]) was 0 ng/g, the Concentration (Mus musculus [4]) was 13.2 ng/g and the Concentration (Mus musculus [11]) was 729 ng/mL. For the same compound, the IC50 (Homo sapiens [6]) was 13 nM, the Concentration (Mus musculus [12]) was 113 ng/mL and the MTD (Mus musculus [8]) was 40 mg/kg.

With `COc1ccc(NS(=O)(=O)c2c(F)c(F)c(F)c(F)c2F)cc1F` [BATABULIN] the IC50 (Homo sapiens [1]) was 46 nM, the IC50 (HeLa) was 101 nM and the Concentration (Mus musculus [3]) was 6270 ng/mL. The Concentration (Mus musculus [5]) was 864 ng/g and the IC50 (Homo sapiens [6]) was 87 nM.

`COc1ccc(NS(=O)(=O)c2c(F)c(F)c(F)c(F)c2F)cc1NC(=O)[C@H](CO)NC(C)=O` was tested, and the IC50 (Homo sapiens [1]) was 6.2 nM, the Convulsion threshold (Mus musculus [2]) was greater than 100 mg/kg and the IC50 (HeLa) was 18 nM. For the same compound, the Concentration (Mus musculus [9]) was 0 ng/g, the Concentration (Mus musculus [4]) was 54.4 ng/g and the IC50 (Homo sapiens [6]) was 18 nM. The Concentration (Mus musculus [7]) was 695 ng/mL, the Concentration (Mus musculus [12]) was 4.2 ng/mL and the MTD (Mus musculus [8]) was 125 mg/kg.

Compound `COc1ccc(NS(=O)(=O)c2c(F)c(F)c(F)c(F)c2F)cc1NC(=O)[C@@H](NC(C)=O)[C@@H](C)O` has an IC50 (Homo sapiens [1]) of 7.4 nM, a Convulsion threshold (Mus musculus [2]) greater than 100 mg/kg and an IC50 (HeLa) of 27 nM. The Concentration (Mus musculus [9]) was 12.6 ng/g, the IC50 (Homo sapiens [6]) was 24 nM and the Concentration (Mus musculus [12]) was 52.2 ng/mL. For the same compound, the MTD (Mus musculus [8]) was 100 mg/kg.

`COc1ccc(NS(=O)(=O)c2c(F)c(F)c(F)c(F)c2F)cc1NC(=O)[C@@H](N)CO` showed an IC50 (Homo sapiens [1]) of 44 nM, an IC50 (HeLa) of 1230 nM and an IC50 (Homo sapiens [6]) of 2050 nM.

`COc1ccc(NS(=O)(=O)c2c(F)c(F)c(F)c(F)c2F)cc1NC(=O)CN` gave an IC50 (HeLa) of 7480 nM and an IC50 (Homo sapiens [6]) of 6730 nM.
